Activity calls are given as the source filed them. The calls are words filed in the database; no cut-off is given here.
Columns and labels:
[1] = molecular target: T1, 5'-nucleotidase (Rattus norvegicus, UniProt P21588); test: Inhibition of purified recombinant soluble rat CD73 expressed in Sf9 cells [3H]AMP as substrate incubated for 25 mins by scintillation counting method
T1 sequence (P21588 whole entry): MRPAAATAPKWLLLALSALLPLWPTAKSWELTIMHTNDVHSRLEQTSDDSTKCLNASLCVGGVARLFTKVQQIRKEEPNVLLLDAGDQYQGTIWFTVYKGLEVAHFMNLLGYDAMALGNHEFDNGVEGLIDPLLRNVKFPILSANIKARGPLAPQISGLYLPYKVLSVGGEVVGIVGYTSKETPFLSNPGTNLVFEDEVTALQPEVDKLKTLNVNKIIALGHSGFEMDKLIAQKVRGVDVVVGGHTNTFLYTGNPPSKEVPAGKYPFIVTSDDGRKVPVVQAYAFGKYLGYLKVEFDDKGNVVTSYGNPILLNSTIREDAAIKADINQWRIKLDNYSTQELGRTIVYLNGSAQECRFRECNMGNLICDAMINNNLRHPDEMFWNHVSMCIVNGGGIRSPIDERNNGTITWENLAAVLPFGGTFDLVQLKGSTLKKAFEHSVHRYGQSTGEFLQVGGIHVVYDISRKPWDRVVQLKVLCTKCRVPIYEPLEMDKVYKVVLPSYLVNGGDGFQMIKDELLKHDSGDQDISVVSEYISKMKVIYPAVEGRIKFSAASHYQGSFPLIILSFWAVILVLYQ
How it was run: (§1)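 Radiometric CD73 assay in 25 mM Tris, 140 mM NaCl, 25 mM NaH2PO4, pH 7.4. Enzyme per vial: rat CD73 1.63 ng, human CD73 0.365 ng, MDA-MB-231 membranes 7.4 ng protein. […] 25 min at 37 °C, shaking. Stopped with cold LaCl3/sodium acetate pH 4.0 to precipitate substrate. Filtrate counted by scintillation. Full curves; Ki from IC50 via Cheng–Prusoff.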

[2] = Selectivity index, ratio of Ki for inhibition of purified recombinant soluble rat CD73 expressed in Sf9 cells to Ki for inhibition of purified recombinant soluble human CD73 expressed in Sf9 cells
[3] = molecular target: T2, 5'-nucleotidase (Homo sapiens, UniProt P21589); test: Inhibition of native CD73 in human MDA-MB-231 cell membrane preparations [3H]AMP as substrate incubated for 25 mins by scintillation counting method; format: cell membranes; how it was run: as §1
[4] = molecular target: T2, 5'-nucleotidase; test: Inhibition of purified recombinant soluble human CD73 expressed in Sf9 cells [3H]AMP as substrate incubated for 25 mins by scintillation counting method; how it was run: as §1
[5] = molecular target: P2Y purinoceptor 1 (Homo sapiens) (UniProt P47900); test: Activation of recombinant human P2Y1 receptor expressed in human 1321N1 cells assessed as stimulation of calcium mobilization at 10 uM by fluorescence based assay; format: functional, cell-based
[6] = molecular target: P2Y purinoceptor 12 (Homo sapiens) (UniProt Q9H244); test: Activation of recombinant human P2Y12 receptor expressed in CHOK1 cells assessed as stimulation of beta-arrestin recruitment at 10 uM incubated for 90 mins by luminescence based assay
[7] = molecular target: T3, Ectonucleotide pyrophosphatase/phosphodiesterase family member 1 (Homo sapiens) (UniProt P22413); test: Inhibition of human recombinant NPP1 at 10 uM using p-nitrophenyl thymidine monophosphate substrate incubated for 30 mins by colorimetry
T3 sequence (whole entry): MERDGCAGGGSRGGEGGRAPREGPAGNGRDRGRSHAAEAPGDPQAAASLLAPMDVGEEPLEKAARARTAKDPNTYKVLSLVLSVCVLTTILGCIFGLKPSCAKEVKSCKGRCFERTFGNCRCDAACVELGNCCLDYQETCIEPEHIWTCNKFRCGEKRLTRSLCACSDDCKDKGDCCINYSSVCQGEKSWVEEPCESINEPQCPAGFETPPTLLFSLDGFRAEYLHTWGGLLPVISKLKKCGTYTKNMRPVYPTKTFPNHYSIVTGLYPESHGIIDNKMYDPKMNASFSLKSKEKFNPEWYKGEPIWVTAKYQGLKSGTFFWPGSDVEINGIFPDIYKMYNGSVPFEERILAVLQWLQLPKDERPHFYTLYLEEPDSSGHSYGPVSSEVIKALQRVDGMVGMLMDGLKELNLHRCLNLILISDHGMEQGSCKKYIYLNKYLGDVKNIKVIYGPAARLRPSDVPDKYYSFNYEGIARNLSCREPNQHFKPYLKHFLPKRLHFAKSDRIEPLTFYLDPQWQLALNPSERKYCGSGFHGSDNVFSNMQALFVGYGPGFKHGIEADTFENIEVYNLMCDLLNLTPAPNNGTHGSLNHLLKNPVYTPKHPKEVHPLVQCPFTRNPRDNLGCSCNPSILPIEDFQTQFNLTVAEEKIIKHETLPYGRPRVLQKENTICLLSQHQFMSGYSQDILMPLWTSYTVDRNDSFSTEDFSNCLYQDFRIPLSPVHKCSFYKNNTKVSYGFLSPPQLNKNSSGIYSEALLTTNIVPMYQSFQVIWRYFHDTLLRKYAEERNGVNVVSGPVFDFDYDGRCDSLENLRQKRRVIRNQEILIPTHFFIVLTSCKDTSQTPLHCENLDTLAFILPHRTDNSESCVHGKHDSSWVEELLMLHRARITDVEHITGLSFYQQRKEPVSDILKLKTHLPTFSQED

[8] = molecular target: T4, Ectonucleotide pyrophosphatase/phosphodiesterase family member 3 (Homo sapiens) (UniProt O14638); test: Inhibition of human recombinant NPP3 at 10 uM using p-nitrophenyl thymidine monophosphate substrate incubated for 30 mins by colorimetry
T4 sequence (whole entry): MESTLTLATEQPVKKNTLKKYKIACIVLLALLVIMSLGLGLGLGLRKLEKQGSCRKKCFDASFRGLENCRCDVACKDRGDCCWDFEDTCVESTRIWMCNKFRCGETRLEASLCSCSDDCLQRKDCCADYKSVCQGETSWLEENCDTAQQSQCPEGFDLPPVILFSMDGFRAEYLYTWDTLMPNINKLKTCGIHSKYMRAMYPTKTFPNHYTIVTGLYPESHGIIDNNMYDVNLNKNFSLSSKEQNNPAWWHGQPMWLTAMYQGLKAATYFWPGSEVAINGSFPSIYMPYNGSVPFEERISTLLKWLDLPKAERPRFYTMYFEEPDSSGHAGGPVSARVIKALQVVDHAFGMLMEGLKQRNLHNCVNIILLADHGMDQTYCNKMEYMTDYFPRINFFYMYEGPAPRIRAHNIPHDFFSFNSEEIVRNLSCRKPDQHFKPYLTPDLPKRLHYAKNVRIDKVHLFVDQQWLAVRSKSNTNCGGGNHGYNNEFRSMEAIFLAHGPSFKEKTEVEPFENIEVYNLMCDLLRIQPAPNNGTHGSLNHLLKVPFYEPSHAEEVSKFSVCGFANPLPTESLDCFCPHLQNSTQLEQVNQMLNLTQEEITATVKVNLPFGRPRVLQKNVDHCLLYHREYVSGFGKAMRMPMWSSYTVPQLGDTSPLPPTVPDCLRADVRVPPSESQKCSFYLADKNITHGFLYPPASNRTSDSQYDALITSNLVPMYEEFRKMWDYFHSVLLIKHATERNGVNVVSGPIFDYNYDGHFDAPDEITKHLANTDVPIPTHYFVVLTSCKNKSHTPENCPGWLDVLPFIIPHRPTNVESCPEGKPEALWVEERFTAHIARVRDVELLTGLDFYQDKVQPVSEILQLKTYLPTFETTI

[9] = molecular target: Autotaxin (Homo sapiens) (UniProt Q13822); test: Inhibition of human recombinant NPP2 at 10 uM using p-nitrophenyl thymidine monophosphate substrate incubated for 30 mins by colorimetry
[10] = Metabolic stability in human blood plasma assessed as compound degradation at 200 uM incubated for 5 hrs at 37 degC by LC-MS analysis; format: ADME, cell-free; settings: read-out: Drug degradation
How it was run: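 Human plasma from healthy donors added to aqueous compound solution, 200 μM final. Incubated at 37 °C for 5 h. Supernatants analysed by LC-MS as percentage of compound remaining over time. Three separate experiments, each in duplicate.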

[11] = Drug metabolism in rat liver microsomes at 200 uM after 2 hrs in presence of NADPH regenerative system at 37 degC by LC-MS analysis; format: ADME, Microsome; settings: read-out: Drug metabolism
[12] = Metabolic stability in rat liver microsomes assessed as intact compound level at 200 uM after 2 hrs in presence of NADPH regenerative system at 37 degC by LC-MS analysis; format: ADME, Microsome; settings: read-out: Stability
[13] = molecular target: T2, 5'-nucleotidase; test: Inhibition of human CD73
[14] = molecular target: T1, 5'-nucleotidase; test: Inhibition of rat CD73
How it was run: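 Recombinant soluble rat CD73 expressed in Sf9 insect cells (1.63 ng per vial). Buffer was 25 mM Tris, 140 mM NaCl, 25 mM NaH2PO4, pH 7.4. […] Stopped with LaCl3/sodium acetate pH 4.0 to precipitate unreacted substrate, then filtered; adenosine in the filtrate counted by scintillation. Ki derived from IC50 by Cheng–Prusoff.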

[15] = Metabolic stability in rat liver microsomes assessed as compound degradation at 200 uM after 30 mins in presence of NADPH regenerative system at 37 degC by LC-MS analysis; format: ADME, Microsome; settings: read-out: Drug degradation
How it was run: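 Rat liver microsomes (2 mg) incubated with compound at 200 μM in 2 mL at 37 °C for various times. Stopped with ice-cold acetonitrile and centrifuged. Supernatant analysed by LC-MS as percentage remaining. Three separate experiments in duplicate.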

T2 sequence (P21589 whole entry): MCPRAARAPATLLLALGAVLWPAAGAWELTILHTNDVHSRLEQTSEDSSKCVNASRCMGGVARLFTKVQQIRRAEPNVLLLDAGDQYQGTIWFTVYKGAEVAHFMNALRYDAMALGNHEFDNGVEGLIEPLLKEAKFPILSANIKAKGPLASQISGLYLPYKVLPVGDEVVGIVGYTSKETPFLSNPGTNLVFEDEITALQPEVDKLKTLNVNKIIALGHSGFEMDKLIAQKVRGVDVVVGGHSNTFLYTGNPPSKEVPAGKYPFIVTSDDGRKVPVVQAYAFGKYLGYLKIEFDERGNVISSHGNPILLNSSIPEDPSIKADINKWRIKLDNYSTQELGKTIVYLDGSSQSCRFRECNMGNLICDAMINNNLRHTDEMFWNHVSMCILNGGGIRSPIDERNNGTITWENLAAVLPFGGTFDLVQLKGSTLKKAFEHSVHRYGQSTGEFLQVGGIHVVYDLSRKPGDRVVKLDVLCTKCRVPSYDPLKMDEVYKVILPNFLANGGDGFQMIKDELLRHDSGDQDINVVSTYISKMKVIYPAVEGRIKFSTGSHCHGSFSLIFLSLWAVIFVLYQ
Chain of P2Y purinoceptor 1 (Homo sapiens) (P47900 whole entry): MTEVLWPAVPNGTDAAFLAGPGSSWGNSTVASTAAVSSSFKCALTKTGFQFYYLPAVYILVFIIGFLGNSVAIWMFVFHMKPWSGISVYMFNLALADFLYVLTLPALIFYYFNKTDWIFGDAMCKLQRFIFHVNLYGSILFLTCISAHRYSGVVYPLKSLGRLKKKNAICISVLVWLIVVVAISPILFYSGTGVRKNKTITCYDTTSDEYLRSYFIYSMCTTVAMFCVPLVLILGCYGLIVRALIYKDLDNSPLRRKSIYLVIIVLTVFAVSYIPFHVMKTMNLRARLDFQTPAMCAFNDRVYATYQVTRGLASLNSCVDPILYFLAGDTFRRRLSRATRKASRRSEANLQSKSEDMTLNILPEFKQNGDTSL
Chain of P2Y purinoceptor 12 (Homo sapiens) (Q9H244 whole entry): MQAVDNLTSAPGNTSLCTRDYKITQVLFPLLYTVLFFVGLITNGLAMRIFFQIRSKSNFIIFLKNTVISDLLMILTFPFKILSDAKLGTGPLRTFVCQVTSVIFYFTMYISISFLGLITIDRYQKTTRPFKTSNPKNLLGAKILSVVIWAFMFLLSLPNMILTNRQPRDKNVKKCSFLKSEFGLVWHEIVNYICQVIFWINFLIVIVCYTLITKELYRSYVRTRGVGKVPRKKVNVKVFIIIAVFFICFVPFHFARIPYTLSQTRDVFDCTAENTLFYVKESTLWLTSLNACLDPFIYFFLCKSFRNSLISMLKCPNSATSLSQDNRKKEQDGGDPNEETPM

SMILES | Ki [1] [nM] | Ki [3] [nM] | Ki [4] [nM] | Activity [5] | Activity [6] | inhibition [7] | inhibition [8] | inhibition [9] | other results
Nc1nc(I)nc2c1ncn2[C@@H]1O[C@H](COP(=O)(O)CP(=O)(O)O)[C@@H](O)[C@H]1O | 15.1 | 3.33 | 3.59 |  |  | inactive | inactive | inactive | metabolised at 5 h, 200 µM [10]: < 25%; metabolised at 2 h, 200 µM [11]: < 40%; remaining at 2 h, 200 µM [12]: 100%
Nc1ncnc2c1ncn2[C@@H]1O[C@H](COP(=O)(O)OP(=O)(O)O)[C@@H](O)[C@H]1O |  |  |  | Active | Active |  |  |  | 
Nc1nc(SCCC2CCCCC2)nc2c1ncn2[C@@H]1O[C@H](COP(=O)(O)CP(=O)(O)O)[C@@H](O)[C@H]1O | 56.6 | 49.1 | 46.9 | inactive | inactive | inactive | inactive | inactive | 
C=CCSc1nc(N)c2ncn([C@@H]3O[C@H](COP(=O)(O)CP(=O)(O)O)[C@@H](O)[C@H]3O)c2n1 | 65.7 | 65.4 | 61.9 |  |  |  |  |  | 
Nc1nc(N2CCNCC2)nc2c1ncn2[C@@H]1O[C@H](COP(=O)(O)CP(=O)(O)O)[C@@H](O)[C@H]1O | 2290 | 238 | 184 |  |  |  |  |  | Ratio Ki [2]: 12.5
CN(Cc1ccccc1)c1nc(Cl)nc2c1ncn2[C@@H]1O[C@H](COP(=O)(O)CP(=O)(O)O)[C@@H](O)[C@H]1O |  |  |  |  |  |  |  |  | Ki [13]: 0.318 nM; Ki [14]: 0.746 nM
Nc1ncnc2c1ncn2[C@@H]1O[C@H](COP(=O)(O)CP(=O)(O)O)[C@@H](O)[C@H]1O [PHOSPHOMETHYLPHOSPHONIC ACID ADENOSYL ESTER] | 197 | 207 |  | Active | Active |  |  |  | metabolised at 5 h, 200 µM [10]: ≤ 50%; metabolised at 0.5 h, 200 µM [15]: 100%
Nc1nc2c(ncn2[C@@H]2O[C@H](COP(=O)(O)CP(=O)(O)O)[C@@H](O)[C@H]2O)c(=O)[nH]1 [PHOSPHOMETHYLPHOSPHONIC ACID GUANOSYL ESTER] | 1110 | 255 | 410 |  |  |  |  |  | 

Now from value to compound, other results behind:

Ki [1] [nM] | Ki [3] [nM] | Ki [4] [nM] | Activity [5] | Activity [6] | inhibition [7] | inhibition [8] | inhibition [9] | SMILES | other results
116 | 15.4 | 15.5 |  |  |  |  |  | NNc1nc(N)c2ncn([C@@H]3O[C@H](COP(=O)(O)CP(=O)(O)O)[C@@H](O)[C@H]3O)c2n1 | Ratio Ki [2]: 7.5
268 | 32.2 | 23.6 | inactive | inactive | inactive | inactive | inactive | Nc1nc(Cl)c2ncn([C@@H]3O[C@H](COP(=O)(O)CP(=O)(O)O)[C@@H](O)[C@H]3O)c2n1 | Ratio Ki [2]: 6.3
326 |  |  |  |  |  |  |  | Nc1nc(=O)[nH]c2c1ncn2[C@@H]1O[C@H](COP(=O)(O)CP(=O)(O)O)[C@@H](O)[C@H]1O | 
18.6 | 4.57 | 5.93 | inactive | inactive | inactive | inactive | inactive | Nc1nc(Cl)nc2c1ncn2[C@@H]1O[C@H](COP(=O)(O)CP(=O)(O)O)[C@@H](O)[C@H]1O | 
90.6 | 35.7 | 38.8 |  |  |  |  |  | Nc1nc(N)c2ncn([C@@H]3O[C@H](COP(=O)(O)CP(=O)(O)O)[C@@H](O)[C@H]3O)c2n1 | 

Source: ChEMBL document CHEMBL4402566, “2-Substituted α,β-Methylene-ADP Derivatives: Potent Competitive Ecto-5'-nucleotidase (CD73) Inhibitors with Variable Binding Modes” (J Med Chem, 2020)
